Results from PMC2635340 (Neuropharmacology, 2008).
Structures can show the parent of a compound that is named as a salt.

Assays:
5-HT2AR = 5-HT2AR (Homo sapiens, UniProt P28223); experiment: ERK1/2 activation; type: cell-based
human 5-HT1A receptors = biological target: T1, human 5-HT1A receptors (Homo sapiens, UniProt P08908); experiment: Saturation isotherm radioligand binding, 5-HT1A receptor; settings: membranes, geometric mean ± SD, n = 3
T1 sequence (P08908 1-422): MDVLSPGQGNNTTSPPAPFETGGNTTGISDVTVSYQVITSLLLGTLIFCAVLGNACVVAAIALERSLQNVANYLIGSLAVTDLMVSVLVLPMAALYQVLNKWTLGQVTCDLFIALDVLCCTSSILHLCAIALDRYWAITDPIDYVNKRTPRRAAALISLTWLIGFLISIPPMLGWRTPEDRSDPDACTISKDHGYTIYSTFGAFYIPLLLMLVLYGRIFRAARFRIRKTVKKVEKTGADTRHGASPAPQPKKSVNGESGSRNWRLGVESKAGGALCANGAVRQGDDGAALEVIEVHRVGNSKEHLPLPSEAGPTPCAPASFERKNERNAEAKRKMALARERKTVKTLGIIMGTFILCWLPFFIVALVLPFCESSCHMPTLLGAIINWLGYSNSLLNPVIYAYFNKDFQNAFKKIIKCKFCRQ
Summary of the method: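 HEK293 membranes (5-HT1AR alone or with 5-HT2AR) were prepared by EDTA detachment, hypotonic lysis (5 mM Tris/MgCl2, pH 7.4) and 35,000g spins. They were incubated with [3H]MPPF in 50 mM Tris, pH 7.4, at 25 °C for 1.5 h, with excess NAN-190 defining nonspecific binding. Bound ligand was collected on PEI-treated GF/C filters and counted. Triplicate points; Kd and Bmax came from saturation isotherms, three experiments.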

5-HT1AR = biological target: T2, 5-HT1AR (Homo sapiens, UniProt P08908); experiment: ERK1/2 activation; type: cell-based
T2 sequence (P08908 1-422): T1 sequence (P08908 1-422)
Summary of the method: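 HEK293 cells stably expressing human 5-HT1AR (clonal, selected with G418 or hygromycin) were kept in 100 μg/ml selection antibiotic and then serum-starved in serum-free DMEM for at least 24 h. Agonist (10−10–10−4 M) was applied for 5 min; selected concentrations ran 5 min–1 h. Lysates (equal protein) were resolved by 10% SDS-PAGE. Parallel blots were probed for phospho-ERK1/2 and total ERK1/2, read by ECL densitometry with background subtracted. Serum was the positive control.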

human 5-HT2A receptors = human 5-HT2A receptors (Homo sapiens, UniProt P28223); experiment: Saturation isotherm radioligand binding, 5-HT2A receptor; settings: membranes, geometric mean ± SD, n = 3
Sequence of human 5-HT2A receptors (P28223 whole entry): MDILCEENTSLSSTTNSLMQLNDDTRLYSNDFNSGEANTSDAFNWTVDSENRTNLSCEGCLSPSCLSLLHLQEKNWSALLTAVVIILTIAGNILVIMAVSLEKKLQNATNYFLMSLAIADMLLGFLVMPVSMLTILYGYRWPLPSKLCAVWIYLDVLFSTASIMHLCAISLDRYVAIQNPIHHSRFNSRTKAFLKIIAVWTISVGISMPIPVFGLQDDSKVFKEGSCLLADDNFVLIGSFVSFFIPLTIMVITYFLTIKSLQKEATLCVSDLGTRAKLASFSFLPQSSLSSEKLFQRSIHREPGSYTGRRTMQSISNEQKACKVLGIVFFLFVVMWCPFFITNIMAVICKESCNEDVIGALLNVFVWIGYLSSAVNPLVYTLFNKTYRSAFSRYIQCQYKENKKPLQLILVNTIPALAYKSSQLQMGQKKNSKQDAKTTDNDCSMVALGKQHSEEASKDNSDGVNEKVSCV
Summary of the method: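 HEK293 membranes (5-HT2AR alone or with 5-HT1AR) were prepared by EDTA detachment, hypotonic lysis and 35,000g centrifugation. Saturation binding used [3H]MSP (0.3–10 nM) in 50 mM Tris, pH 7.4, for 1.5 h at 25 °C, with excess mianserin defining nonspecific binding. Samples were filtered on PEI-treated GF/C filters and counted by scintillation, with protein measured by BCA. Triplicate points; Kd and Bmax were fitted from isotherms, geometric mean of three experiments.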

[1] = biological target: 5-HT1A and 5-HT2A receptors (Homo sapiens, UniProt P28223); type: cell-based; settings: 50 nM, 2 hours exposure before TCB-2 alone or TCB-2 and Xaliproden HCl
Sequence of 5-HT1A and 5-HT2A receptors (P28223 whole entry): as above

[2] = HEK293 cell line 5-HT1A+2AR co-expressing

Sequence of 5-HT2AR (P28223 whole entry): as above

CC(N)Cc1c[nH]c2ccc(O)cc12 (stereo not drawn) [α-methyl-5-HT]
Time-course pattern of ERK activation (5-HT2AR; 10μM, HEK293-h5-HT2A): sustained ERK activation

COc1ccccc1N1CCN(CCN(C(=O)c2ccc(F)cc2)c2ccccn2)CC1 [[3H] MPPF, 4-(2′-Methoxy)-phenyl-1-[2′-(N-2″-pyridinyl)-p-fluorobenzamido]ethyl-piperazine]
Bmax (human 5-HT1A receptors; [2]): 8.37 ± 4.14 pmol/mg | Kd (human 5-HT1A receptors; [2]): 0.167 ± 0.013 nM | Bmax (human 5-HT1A receptors; HEK293 cell line 5-HT1AR only): 3.07 ± 1.67 pmol/mg | Kd (human 5-HT1A receptors; HEK293 cell line 5-HT1AR only): 0.267 ± 0.036 nM

FC(F)(F)c1cccc(C2=CCN(CCc3ccc4ccccc4c3)CC2)c1 [Xaliproden HCl, Xaliproden hydrochloride]
Time-course pattern of ERK1/2 activation (5-HT1AR; 5-HT1AR agonist, HEK293 cells): transient activation | Minimal concentration required to obtain observed ERK activation (5-HT1AR; 5-HT1AR cells, dose-response, 5 min): 100 nM

CN1CN(c2ccccc2)C2(CCN(CCCC(=O)c3ccc(F)cc3)CC2)C1=O [[3H] MSP, [^3H]methylspiperone]
Bmax (human 5-HT2A receptors; [2]): 7.00 ± 1.05 pmol/mg | Kd (human 5-HT2A receptors; [2]): 0.725 ± 0.199 nM | Bmax (human 5-HT2A receptors; HEK293 cell line 5-HT2AR only): 4.17 ± 2.28 pmol/mg | Kd (human 5-HT2A receptors; HEK293 cell line 5-HT2AR only): 0.246 ± 0.042 nM

O=C(c1ccc(F)cc1)C1CCN(CCn2c(=O)[nH]c3ccccc3c2=O)CC1 [Ketanserin]
Fraction of initial ERK activation observed (5-HT2AR; 50 nM Ketanserin present, 5-HT2AR clone): about half | Effect on agonist-induced ERK response [1]: switched it from sustained to transient
